Test: Toxicity liver stage against HepG2, at 10uM
Type: cell-based
Design: test concentration 10 uM, cell line HepG2-A16-CD81EGFP
Details: human, HepG2-A16-CD81EGFP cells; read-out: INHIBITION
How it was run: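 Uninfected HepG2-A16-CD81EGFP cells, 3 × 10^3 per well, 1536-well, plated on prespotted compound at 10 μM final, parasite-free screening media added to match infected plates; puromycin 10 μM positive, DMSO 0.5% negative; run in parallel with 48 h PbLuc assay at 37 °C, 5% CO2; viability by CellTiter-Glo luminescence, normalized to controls.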

Row | SMILES | cytotoxicity at 10 µM [%]
1 | O=c1[nH]c(NCCCO)nc2c1C1(CCCC1)Cc1ccccc1-2 | 8.79
2 | Cc1ccc(OCc2occc2C(=O)O)cc1 | -3.76
3 | O=C(c1cc(Cl)c(Br)[nH]1)N1CCN(Cc2ccco2)CC1 | -55.7
4 | FC(F)(F)c1cccc(CN2CCOC[C@H](Oc3cccnc3)C2)c1 | 7.74
5 | Cn1c(CN2CCCCCC2)cc(=O)c(O)c1CN1CCCC1 | 13.9
6 | COc1cc(NC(=O)C2CC(=O)N(c3cccc(Br)c3)C2)ncn1 (stereo not given) | 33.4
7 | Cc1nn(C)c(C)c1S(=O)(=O)NCCn1ccc(-c2cccs2)n1 | -3.53
8 | CNC(=O)NC1CC2(CCNCC2)c2ccc(C)cc21 (stereo not given) | -4.97
9 | O=C(c1ccnnc1)N1CC[C@H]2[C@H]1CCN2S(=O)(=O)C1CC1 | -143
10 | COCC(=O)N1CCC2(CC(=O)N(c3cccc(F)c3)C2)C1 (stereo not given) | -156
11 | Cn1cc(C2CC(=O)NC23CCN(C(=O)NC2CC2)CC3)cn1 (stereo not given) | 4.97
12 | COc1ncc(C(=O)NCc2ccccc2)cn1 | -3.99
13 | Cc1ccc(CN2CC[C@H]3C[C@@H](c4nc(C5CC5)cs4)O[C@@H]3C2)o1 | -4.29
14 | CCOC(=O)Cn1nnnc1-c1ccccc1 | 0.363
15 | CCOC(=O)CNC(=O)N1CCN(c2ncccn2)CC1 | 10.6
16 | NC(=O)c1cc2c(nc1N)CCN(C(=O)C1CCCCC1)C2 | -21.8
17 | O[C@H]1CN(CCOc2ccc(F)cc2)CC[C@@]12CCCO2 | -28.8
18 | Cc1occc1-c1nc(NC2CCCC2)ncc1-c1ccccn1 | -20.9
19 | OC1(Cn2ccc3ncccc32)CCN(Cc2cccs2)CC1 | -9.65
20 | CN(C)S(=O)(=O)NC(=O)CC(c1ccccc1)C(F)(F)F (stereo not given) | -39.5
21 | CCC(C)(C)NC(=O)C[S+]([O-])Cc1csc(C2CCCC2)n1 (stereo not given) | -41.3
22 | O=C(CCn1cncn1)NCC1CCCC1 | -43.1

Row | SMILES | cytotoxicity at 10 µM [%]
23 | Cn1cnnc1S(=O)(=O)Cc1cc(Cl)c2c(c1)OCCO2 | -44.7
24 | CCNC(=O)c1cnc(Sc2nccn2C)c(Cl)c1 | -49.2
25 | COCCNc1nc(-c2ccc(S(=O)(=O)N3CCCCCC3)cc2)cs1 | -32.7
26 | Cc1c(NCc2ccccc2C#N)cccc1-n1cnnn1 | 15.4
27 | CC(C)CC(=O)N(C)Cc1nc(C(F)(F)F)cs1 | 8.32
28 | CC(C)NC(=O)CCNC(=O)CCc1cc(Cl)cs1 | -2.59
29 | Cc1nc2c(C#N)cnn2c(C)c1CCC(=O)N(C)C(C)C(C)C (stereo not given) | -43.7
30 | COc1cccnc1NC(=O)c1ccc(COCC(F)(F)F)cc1 | -2.4
31 | NC(=O)NC(=O)CCN1CCN(CC2CC2)c2ccccc21 | 17.9
32 | CCOCCN1CCN(CCC(=O)N2CCCCC2)CC1 | -7.71
33 | CCOc1ccc(CNC(=O)N(C)CC(C)(C)O)cc1C | 4.3
34 | Cc1ccnc(C(NC(=O)c2sc(C)nc2C)C2CC2)n1 (stereo not given) | -11
35 | CC1CCN(CCCNC(=O)Nc2cc3c(cc2Br)OCCO3)CC1 | -3.11
36 | CN1CCN(Cc2ccccc2CNC(=O)c2cc(Cl)ccc2F)CC1 | 9.61
37 | CCOc1cc(CN(C)CCC#N)ccc1OC(F)F | -5.81
38 | Cc1nc(C)n(CC2CN(CC(=O)Nc3ccncc3)CCO2)n1 (stereo not given) | -0.654
39 | COc1ccc(N(C(=O)c2cnc(C)cn2)C(C)C)cc1F | -2.96
40 | CC(C)N1CCC(Nc2ccn(CCC#N)n2)C1=O (stereo not given) | 15.7
41 | CCN(C(=O)CN1CCCC1c1cc(C)no1)c1ccccc1C (stereo not given) | -0.264
42 | Cc1[nH]ncc1C(C)NCc1ccc(F)cc1 (stereo not given) | 3.28
43 | Cc1c(C(=O)N(CCN(C)C)Cc2ccccn2)oc2ccccc12 | 14.4
44 | CC(C)COCCC(=O)NS(=O)(=O)c1ccc(Cl)s1 | -21.6

Row | SMILES | cytotoxicity at 10 µM [%]
45 | OC1CCN(Cc2ccc(CNc3ncc(Cl)cc3F)cc2)CC1 | 9.96
46 | Cc1noc(C)c1CN1CCN(c2ccnc(-c3ccccc3)n2)CC1 | 6
47 | COc1ccc2cc(CNc3c(C)nn(C(C)C)c3C)ccc2c1 | -56.6
48 | COc1ccc(-c2nnc(SC(C)C(=O)NCC(C)C)[nH]2)c(OC)c1 (stereo not given) | 83.5
49 | c1coc(CNCC2Cn3nncc3CO2)c1 (stereo not given) | -92.5
50 | CN1CCC2(C=C(C(=O)N(C)C)c3ccccc32)CC1 | -102
51 | CC(C)N(C)Cc1cn2c(n1)CN(C(=O)c1ccc[nH]1)CC2 | -73.2
52 | Cc1nc(CN2C[C@@H](CN3CCOCC3)[C@@H](CO)C2)c2ccccn12 | 0.363
53 | CC(C)[C@@H]1CN(C(=O)NCc2ccco2)C[C@H]1NS(=O)(=O)N(C)C | 6.14
54 | Cc1cc(C)nc(NC2CC(=O)N(C)C2)n1 (stereo not given) | 8.61
55 | CN1CCN([C@@H]2CCN(CC3=Cc4cc(Cl)ccc4OC3)C[C@H]2O)CC1 | -5.87
56 | COc1cc2ncn(Cc3ncc[nH]3)c(=O)c2cc1OC | 5.56
57 | Cc1ccc(CNC(=O)c2cc(Cn3ccnc3C(C)C)[nH]n2)o1 | 3.42
58 | CN(Cc1ccccc1)CC1(O)CCCN(CCC2CCCCC2)C1=O (stereo not given) | -2.3
59 | Cn1ncc2c(NC3CCCN(C(=O)C4CC4)C3)nc(C(C)(C)C)nc21 (stereo not given) | 12
60 | Cc1cc(N[C@H]2CCCN(Cc3ccccc3)C2)n2nc(C)cc2n1 | 1.53
61 | Cc1ccccc1C(=O)NC[C@@H]1CCN(C(=O)c2cscn2)C[C@H]1O | -52.2
62 | Cc1cccc(N2CCC(N3CCCC4(CNC(=O)O4)C3)CC2)c1C (stereo not given) | -6.67
63 | Cc1cnc(NC(=O)c2ccc(C3CCCN3CC(C)C)s2)s1 (stereo not given) | 9.45
64 | O=C(C1CCC1)N1CCC(C(=O)N2CCC(c3ccc(F)cc3)C2)CC1 (stereo not given) | -39.8
65 | Cc1ccc(NC(=O)CNC(C)CN2CCCCC2)c(F)c1 (stereo not given) | -51.6
66 | CC(C)[C@@H]1CN(C(=O)C2(c3ccccc3)CCN(C)CC2)C[C@H]1C(=O)O | 8.73

Row | SMILES | cytotoxicity at 10 µM [%]
67 | Cc1ccc(C(=O)N2CCCC(Cn3cc(C(C)(C)N)nn3)C2)s1 (stereo not given) | -19.1
68 | COCCC1(C(=O)O)CCN(c2cc(C)c3ccccc3n2)CC1 | -41.6
69 | Cc1ccccc1N1CCN(c2ccncn2)C(C)C1 (stereo not given) | 22.6
70 | CN(Cc1n[nH]c2c1CCCC2)c1nc(C2CC2)nc2c1CCNCC2 | -10.3
71 | COCCCN1C(=O)CC[C@H]2CN(c3ccnc4ccccc34)CC[C@H]21 | -3.63
72 | CCc1nc(N)nc(NCCC(=O)N2CCCC2)c1C | -42.5
73 | O=C(NCCN1CCOCC1)c1cc(COc2ccccc2F)[nH]n1 | 13.1
74 | CCOc1cc(CNCc2cnc(C)cn2)c(Cl)cc1OC(C)C | 4.86
75 | COc1ccc(C(=O)C2CCCN(c3cc(C#N)ccn3)C2)cc1F (stereo not given) | -0.0739
76 | CC/C=C(\C)CN1CCC(CNC(=O)c2c[nH]c(=O)c(Cl)c2)C1 (stereo not given) | -13.2
77 | CCc1csc(CNC2CCN(Cc3ccccc3)C2)n1 (stereo not given) | 4.82
78 | O=C(O)CCn1ccc2c(nnc3c(-c4ccc(F)cc4)cnn32)c1=O | 4.01
79 | O=C1NC2(CCN(C/C=C/c3ccccc3)CC2)CC1c1ccccc1 (stereo not given) | -47.1
80 | Cc1cc2nc(C(C)C)cc(NCCNc3ncccc3C)n2n1 | 16.9
81 | O=C1CC(NCc2ccncc2)CN1Cc1cccc(F)c1 (stereo not given) | -7.12
82 | COc1ccc(C2(NC(=O)CCn3cncn3)CCCCC2)cc1 | -3.12
83 | COc1cccc(N2CCN(CC(O)c3cc(C)sc3C)CC2)c1 (stereo not given) | 2.24
84 | Cc1nc(C)n(CC2CCCN2Cc2ncc(C(C)(C)C)o2)n1 (stereo not given) | -5.53
85 | O=C1NCCN1C1CCN(CCOc2ccccc2F)CC1 | -3.63
86 | Cc1cc(CN2CCN(CC(O)c3ccc(C)c(C)c3)CC2)no1 (stereo not given) | -2.96
87 | Cc1ncsc1C(=O)NC1CCN(Cc2ccc(C(F)(F)F)cc2)CC1 | 15.5
88 | CCOc1ccccc1CNC(=O)N1CCC(n2cncn2)CC1 | -0.819

Row | SMILES | cytotoxicity at 10 µM [%]
89 | CC(NC(=O)Nc1cccnc1N1CCCC1)c1ccn(C)c1 (stereo not given) | -24.6
90 | Cc1ncsc1C(=O)NCCSCc1cccs1 | -2.11
91 | Cc1cnn(C2CCCN(C(=O)CCc3nccs3)C2)c1 (stereo not given) | -4.49
92 | COC(=O)c1ccc(N2CCN(C(=O)c3cnn(C)c3)C(C)C2)cc1 (stereo not given) | -11.5
93 | Cc1cnn(CCC(=O)N2CCN(c3nc(C)cs3)CC2)c1 | -11.9
94 | COc1cc(C(=O)Nc2nc(C)no2)ccc1C | -8.39
95 | NC1CCc2nc(-c3cccnc3)nc(Nc3ccc(F)cc3)c2C1 (stereo not given) | -10.5
96 | c1cnc(N2CC[C@@H](OCC3CC3)[C@@H]2Cc2cccnc2)nc1 | 3.26
97 | Cc1ccsc1C(=O)N1CCc2ncc(CN(C)C)n2CC1 | -101
98 | Cn1cc(CN2CCn3cc(CNC(=O)c4cccn4C)nc3C2)cn1 | 1.85
99 | O=C(c1cscn1)N1CCO[C@H]2[C@@H](Oc3ccccn3)CC[C@@H]21 | -109
100 | COCCN1CCN(C(=O)N2CCCC2)Cc2ccc(C)nc21 | -65.5
101 | CC1COC2(CCN(C(=O)Cc3ccncc3)CC2)C1 (stereo not given) | -105
102 | Cn1cc(CN2CC[C@H]3O[C@@H](C(=O)NC4CC4)CC[C@H]32)cn1 | -1.55
103 | Cc1ccc(CN2CCOCC3(C2)CN(c2ccc(C)s2)C(=O)CO3)o1 (stereo not given) | 7.31
104 | COc1ccc(C[C@H]2CN(Cc3ccoc3)CC[C@H]2OC)cc1 | 8.44
105 | CNC(=O)c1cc2c(nc1N(C)C)CCN(c1ncccn1)CC2 | -119
106 | O=C(c1cocn1)N1C[C@@H]2CN(Cc3ccco3)CCO[C@@H]2C1 | 5.24
107 | Cc1cccc(CN2CC[C@@H]3[C@@H]2CCN3C(=O)Cc2ccsc2)n1 | -107
108 | COc1cc(N2C[C@@H]3COC[C@]3(COCc3cccc(C)n3)C2)ncn1 | 12.4
109 | CN(C)C(=O)CO[C@@H]1CC[C@H]2[C@H]1OCCN2c1ncc(F)cn1 | 5.44
110 | O=C(Cc1ccncc1)N1C[C@H]2CC[C@@H](C1)N(Cc1ccccc1)C2=O | 5.79

Source: ChEMBL document CHEMBL4513216, “Probing the Open Global Health Chemical Diversity Library for Multistage-Active Starting Points for Next-Generation Antimalarials” (ACS Infect Dis, 2020)
